Results reported in ChEMBL document CHEMBL1154067, “Antiviral and cytotoxic activities of aminoarylazo compounds and aryltriazene derivatives” (Bioorg Med Chem, 2009).
Active and inactive are the calls of the source.

Assays:
Vero = experiment: Cytotoxicity against african green monkey Vero 76 cells by crystal violet staining; assay type: cell-based; conditions: chlorocebus sabaeus, vero
Outline: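 Mock-infected Vero 76 seeded at 4 × 10^5 cells/mL, run in parallel with plaque assays, with or without serial compound dilutions. Cell number of monolayers determined by crystal violet staining. CC50 = concentration reducing viable cell number 50%.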

MT4 = experiment: Cytotoxicity against human MT4 cells after 96 hrs by MTT assay; assay type: cell-based; conditions: mt4, 96 h
Outline: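 Exponentially growing mock-infected MT-4 seeded at 1 × 10^5 cells/mL in RPMI-1640 with 10% FCS, penicillin and streptomycin. Incubated with or without serial compound dilutions at 37 °C, 5% CO2. Viability by MTT after 96 h. CC50 = concentration reducing viability 50%.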

[1] = Cytotoxicity against hamster BHK21 cells assessed as reduction in cell viability after 48 to 96 hrs by MTT assay; assay type: cell-based, Mesocricetus auratus, BHK-21; conditions: bhk-21
Outline: (§1)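 Mock-infected cells in maintenance medium, MDBK at 6 × 10^5 and BHK at 1 × 10^6 cells/mL initial density, with or without serial compound dilutions. Run in parallel with antiviral assays. Viability by MTT after 48–96 h at 37 °C, 5% CO2. CC50 = concentration reducing viability 50%.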

Coxsackievirus B2 = experiment: Antiviral activity against Coxsackie virus type B2 virus infected in african green monkey Vero-76 cells after 3 days by plaque reduction assay; assay type: functional, organism-based; conditions: Enterovirus B, Vero 76, 72 h
Outline: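 Vero 76 cells seeded at 2 × 10^5 cells/well, grown overnight to confluence at 37 °C in 5% CO2, then infected at 50–100 PFU/well. Unadsorbed virus removed. Overlay of DMEM with 1% inactivated FCS and 0.75% methylcellulose, with or without serial compound dilutions. After 3 days at 37 °C, fixed and stained with crystal violet in PBS/50% ethanol; plaques counted. EC50 is the concentration reducing plaque number by 50%.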

[2] = test system: Bovine viral diarrhea virus 1; experiment: Antiviral activity against Bovine viral diarrhea virus infected in MDBK cells assessed as inhibition of virus-induced cytopathicity after 3 to 4 days by MTT assay; assay type: functional, organism-based; conditions: Bovine viral diarrhea virus isolates and strains
[3] = test system: Human immunodeficiency virus 1; experiment: Antiviral activity against HIV1 infected in human MT4 cells assessed as inhibition of virus-induced cytopathicity after 4 days by MTT assay; assay type: functional, organism-based
Human alphaherpesvirus 1 = experiment: Antiviral activity against HSV1 infected in Vero-76 cells after 3 days by plaque reduction assay; assay type: functional, organism-based; conditions: Human alphaherpesvirus 1, Vero 76, 72 h
[4] = Cytotoxicity against MDBK cells after 48 to 96 hrs by MTT assay; assay type: cell-based, Bos taurus; conditions: cattle, mdbk; outline: as §1
[5] = test system: Respiratory syncytial virus; experiment: Antiviral activity against Respiratory syncytial virus A2 infected in Vero-76 cells after 5 days by plaque reduction assay; assay type: functional, organism-based; conditions: human respiratory syncytial virus, A2, Vero 76, 120 h
Yellow fever virus = experiment: Antiviral activity against Yellow fever virus infected in BHK-21 cells assessed as inhibition of virus-induced cytopathicity after 3 to 4 days by MTT assay; assay type: functional, organism-based
[6] = test system: Vesicular stomatitis virus; experiment: Antiviral activity against Vesicular stomatitis virus after 2 days by plaque reduction assay; assay type: functional, organism-based
Vaccinia virus = experiment: Antiviral activity against Vaccinia virus after 3 days by plaque reduction assay; assay type: functional, organism-based; conditions: Orthopoxvirus vaccinia
[7] = test system: Mammalian orthoreovirus 1; experiment: Antiviral activity against Reovirus-1 infected in BHK-21 cells assessed as inhibition of virus-induced cytopathicity after 3 to 4 days by MTT assay; assay type: functional, organism-based; conditions: Mammalian orthoreovirus 1, BHK-21
Outline: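 BHK-21 cells seeded at 5 × 10^4 cells/well, grown overnight to confluent monolayers at 37 °C in 5% CO2, then infected at m.o.i. 0.01 in serum-free medium. One hour later, MEM Earle's with 1% final inactivated FCS added, with or without serial compound dilutions. Viability read by MTT after 3–4 days at 37 °C. EC50 is the concentration giving 50% protection from cytopathogenicity.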

Poliovirus 1 = experiment: Antiviral activity against Human poliovirus 1 strain Sabin after 2 days by plaque reduction assay; assay type: functional; conditions: for EC50: Enterovirus C, 48 h

SMILES | CC50 (Vero) [µM] | CC50 (MT4) [µM] | CC50 [1] [µM] | EC50 (Coxsackievirus B2) [µM] | EC50 [2] [µM] | inhibition [3] | EC50 (Human alphaherpesvirus 1) [µM] | CC50 [4] [µM] | EC50 [5] [µM] | EC50 (Yellow fever virus) [µM] | Activity [6] | Activity (Vaccinia virus) | EC50 [7] [µM] | EC50 (Poliovirus 1) [µM] | Activity (Poliovirus 1)
c1ccc(CN/N=N/c2ccccc2)cc1 | 100 | 42 | > 100 | > 100 | > 100 | inactive | > 100 | > 100 | > 100 | > 100 | inactive | inactive | > 100 | > 100 | 
CN(C)CCCNc1ccc(/N=N/c2c(F)cccc2F)cc1 | 65 | 35 | 43 | > 65 | ≥ 20 | inactive | > 65 | 20 | > 65 | 10 | inactive | inactive | 12 |  | inactive
Brc1ccc(Cn2ccc3nc(-c4ccccc4)nc-3c2)cc1 |  |  |  |  | 0.03 |  |  |  |  |  |  |  |  |  | 
Cc1ccc(/N=N/c2ccc(NCCCN(C)C)cc2)cc1 | 50 | 17 | > 100 | > 50 | > 100 | inactive | > 50 | > 100 | > 50 | > 100 | inactive | inactive | > 100 |  | inactive
CN(Cc1ccccc1)/N=N/c1ccccc1 | ≥ 100 | ≥ 100 | > 100 | > 100 | > 100 | inactive | > 100 | > 100 | > 100 | > 100 | inactive | inactive | > 100 | > 100 | 
CN(C)CCCN(/N=N/c1ccc([N+](=O)[O-])cc1)c1ccccc1 | 40 | 20 | 36 | > 40 | ≥ 39 | inactive | > 40 | 39 | > 40 | ≥ 36 | inactive | inactive | > 36 | > 40 | 
CN(C)CCCN(/N=N/c1cc(F)ccc1F)c1ccccc1 | 7 | 13 | 25 | > 7 | > 25 | inactive | > 7 | 25 | > 7 | > 25 | inactive | inactive | > 25 | > 7 | 
CN(/N=N/c1ccccc1)c1ccccc1 | 50 | 55 | > 100 | > 50 | > 100 | inactive | > 50 | > 100 | 20 | > 100 | inactive | inactive | > 100 | > 50 | 
Fc1ccc(F)c(/N=N/Nc2cccc(C(F)(F)F)c2)c1 | 80 | > 100 | > 100 | > 80 | > 100 | inactive | > 80 | > 100 | 10 | 80 | inactive | inactive | > 100 | > 80 | 
Fc1ccc(F)c(/N=N/Nc2cc(F)ccc2F)c1 | ≥ 100 | ≥ 100 | > 100 | 50 | > 100 | inactive | > 100 | > 100 | 8 | > 100 | inactive | inactive | > 100 | > 100 | 
CN(/N=N/c1cccc([N+](=O)[O-])c1)c1ccccc1 | > 100 | > 100 | > 100 | > 100 | > 82 | inactive | > 100 | 82 | 15 | > 100 | inactive | inactive | 33 | 29 | 
Cc1ccc(/N=N/N(C)c2ccccc2)cc1 | 58 | 45 | > 100 | > 58 | > 100 | inactive | > 58 | > 100 | > 58 | > 100 | inactive | inactive | > 100 | > 58 | 
COc1c(C)c2c(c(O)c1C/C=C(\C)CCC(=O)O)C(=O)OC2 [MYCOPHENOLIC ACID] | ≥ 13 | 0.2 | > 100 | > 13 | > 42 |  | > 13 | 42 | 0.6 | > 100 |  |  | > 100 | > 13 | 
O=c1cnn([C@@H]2O[C@H](CO)[C@@H](O)[C@H]2O)c(=O)[nH]1 [6-AZAURIDINE] | 20 |  | > 100 | > 20 | > 100 |  | > 20 | > 100 |  |  |  |  | > 100 | > 20 | 
Cn1c2cc(N3CCN(c4ccccn4)CC3)c(N)cc2c(=O)c2c(O)cc(O)cc21 |  |  |  |  | 0.6 |  |  |  |  |  |  |  |  |  | 
NCCCC[C@H](N)C(=O)Nc1cccc(-c2ccc(NC(=O)Nc3nc4ccccc4s3)nc2)c1 |  |  |  |  | 0.6 |  |  |  |  |  |  |  |  |  | 
CCCN(CCC)CCSc1n[nH]c2c3ccccc3nc-2n1 |  |  |  |  | 0.03 |  |  |  |  |  |  |  |  |  | 
Clc1cccc(/N=N/N2CCCCC2)c1 | > 100 | > 100 | > 100 | > 100 |  | inactive | > 100 | > 100 | > 100 | > 100 | inactive | inactive | > 100 | > 100 | 
Brc1ccc(/N=N/N2CCCC2)cc1 | ≥ 100 | > 100 | > 100 | > 100 |  | inactive | > 100 | > 100 | > 100 | > 100 | inactive | inactive | > 100 | 51 | 
c1ccc(/N=N/Nc2ccccc2)cc1 |  |  |  | > 90 | > 100 | inactive | > 90 |  | ≥ 90 | > 100 | inactive | inactive | > 100 | > 90 | 
Clc1ccc(/N=N/N2CCCC2)cc1Cl | 58 | 75 | 50 | > 58 |  | inactive | > 58 | 70 | 20 | > 50 | inactive | inactive | > 50 | 25 | 
Brc1cccc(/N=N/N2CCCC2)c1 | ≥ 100 | > 100 | > 100 | > 100 |  | inactive | > 100 | > 100 | > 100 | > 100 | inactive | inactive | > 100 | > 100 | 
Clc1cccc(/N=N/N2CCCC2)c1 | ≥ 100 | > 100 | > 100 | > 100 |  | inactive | > 100 | > 100 | > 100 | > 100 | inactive | inactive | > 100 | ≥ 100 | 
